Activity calls are given as the source filed them. No cut-off for these calls is given here.
Key:
[1] = target: T1, Mitogen-activated protein kinase 9 (Homo sapiens, UniProt P45984); test: Binding affinity to human full-length JNK2 (M1 to Q382 residues) expressed in HEK293 cells at <40 uM after 1 hr by Kinomescan method; format: cell-based
Procedure, shortened: (§1)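 Competition binding on a phage-display/cell-expressed kinase platform; each compound incubated with kinase 1 h at room temperature. Unbound kinase was captured on an immobilized affinity ligand and quantified by qPCR. […] N.A. means no inhibition below 40 µM.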
Target sequence in this assay (P45984 whole entry, looked up, the tested form may be a part): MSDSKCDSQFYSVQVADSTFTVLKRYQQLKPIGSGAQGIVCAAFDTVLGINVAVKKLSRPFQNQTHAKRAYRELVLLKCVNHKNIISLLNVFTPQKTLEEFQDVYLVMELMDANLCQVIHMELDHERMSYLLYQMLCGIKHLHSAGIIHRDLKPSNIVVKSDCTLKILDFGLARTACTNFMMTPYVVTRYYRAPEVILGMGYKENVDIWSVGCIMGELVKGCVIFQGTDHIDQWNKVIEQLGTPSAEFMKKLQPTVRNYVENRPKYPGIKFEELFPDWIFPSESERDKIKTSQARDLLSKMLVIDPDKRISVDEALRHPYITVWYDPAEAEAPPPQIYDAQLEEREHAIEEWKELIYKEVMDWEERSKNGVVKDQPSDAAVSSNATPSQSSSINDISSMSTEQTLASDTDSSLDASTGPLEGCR

[2] = target: T2, Mitogen-activated protein kinase 8 (Homo sapiens, UniProt P45983); test: Binding affinity to human full-length JNK1 (M1 to Q384 residues) expressed in HEK293 cells measured after 1 hr by Kinomescan method; format: cell-based
T2 sequence (P45983 whole entry, the tested form may be a part): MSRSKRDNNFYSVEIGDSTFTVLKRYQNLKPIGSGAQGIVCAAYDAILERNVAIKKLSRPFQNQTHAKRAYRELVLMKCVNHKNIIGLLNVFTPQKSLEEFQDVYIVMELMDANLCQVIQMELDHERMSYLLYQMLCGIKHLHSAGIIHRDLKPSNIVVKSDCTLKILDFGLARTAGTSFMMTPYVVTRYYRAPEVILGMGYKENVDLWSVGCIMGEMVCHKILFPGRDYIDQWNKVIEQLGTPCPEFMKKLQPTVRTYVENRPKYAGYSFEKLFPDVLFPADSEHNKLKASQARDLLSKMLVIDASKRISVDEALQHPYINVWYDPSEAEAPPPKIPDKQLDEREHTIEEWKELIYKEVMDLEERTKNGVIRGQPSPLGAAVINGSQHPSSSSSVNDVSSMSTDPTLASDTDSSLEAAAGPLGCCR
Procedure, shortened: (§2)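 Competition binding on a phage-display/cell-expressed kinase platform; each compound incubated with kinase 1 h at room temperature. Unbound kinase was captured on an immobilized affinity ligand and quantified by qPCR. N.A. means no inhibition below 40 µM.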

[3] = target: T3, High affinity nerve growth factor receptor (Homo sapiens, UniProt P04629); test: Binding affinity to human partial length TRKA (G475 to G790 residues) expressed in HEK293 cells measured after 1 hr by Kinomescan method; format: cell-based
Target sequence in this assay (P04629 whole entry, the tested form may be a part): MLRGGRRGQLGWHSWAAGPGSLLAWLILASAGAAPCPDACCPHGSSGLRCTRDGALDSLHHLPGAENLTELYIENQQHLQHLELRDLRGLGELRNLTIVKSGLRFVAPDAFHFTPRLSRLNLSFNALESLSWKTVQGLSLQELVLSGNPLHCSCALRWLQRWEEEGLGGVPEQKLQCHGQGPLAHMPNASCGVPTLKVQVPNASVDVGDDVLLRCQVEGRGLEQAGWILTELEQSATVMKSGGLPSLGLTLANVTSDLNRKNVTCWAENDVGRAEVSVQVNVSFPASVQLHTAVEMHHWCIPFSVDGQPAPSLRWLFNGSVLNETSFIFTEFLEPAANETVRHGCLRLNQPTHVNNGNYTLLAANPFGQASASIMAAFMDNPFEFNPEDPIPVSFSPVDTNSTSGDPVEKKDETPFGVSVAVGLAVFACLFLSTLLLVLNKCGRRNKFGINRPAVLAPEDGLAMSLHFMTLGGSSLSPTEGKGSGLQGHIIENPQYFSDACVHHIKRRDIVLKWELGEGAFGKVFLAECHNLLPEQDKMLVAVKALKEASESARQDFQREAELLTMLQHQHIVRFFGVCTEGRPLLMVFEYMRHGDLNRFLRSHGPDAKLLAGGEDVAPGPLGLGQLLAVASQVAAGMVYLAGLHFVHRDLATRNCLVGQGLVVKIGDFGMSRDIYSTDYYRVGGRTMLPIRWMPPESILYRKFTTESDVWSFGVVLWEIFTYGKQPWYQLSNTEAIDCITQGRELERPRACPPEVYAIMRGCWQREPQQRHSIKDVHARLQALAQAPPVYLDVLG

[4] = target: T4, Mitogen-activated protein kinase 10 (Homo sapiens, UniProt P53779); test: Binding affinity to human partial length JNK3 (V28 to Q422 residues) expressed in HEK293 cells at <40 uM after 1 hr by Kinomescan method; format: cell-based; procedure, shortened: as §1
T4 sequence (P53779 whole entry, the tested form may be a part): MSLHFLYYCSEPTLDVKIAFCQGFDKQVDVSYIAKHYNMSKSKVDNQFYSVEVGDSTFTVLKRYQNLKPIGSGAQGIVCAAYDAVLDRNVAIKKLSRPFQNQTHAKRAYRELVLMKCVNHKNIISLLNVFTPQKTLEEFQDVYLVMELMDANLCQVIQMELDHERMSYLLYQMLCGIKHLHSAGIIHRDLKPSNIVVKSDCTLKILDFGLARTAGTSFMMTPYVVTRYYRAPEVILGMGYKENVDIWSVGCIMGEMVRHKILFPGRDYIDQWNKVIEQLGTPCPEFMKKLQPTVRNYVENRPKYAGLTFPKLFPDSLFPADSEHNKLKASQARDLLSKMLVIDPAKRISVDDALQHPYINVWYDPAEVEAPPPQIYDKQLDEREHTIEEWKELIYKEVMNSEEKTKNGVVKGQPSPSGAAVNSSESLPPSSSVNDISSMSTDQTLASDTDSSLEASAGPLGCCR

[5] = target: BDNF/NT-3 growth factors receptor (Homo sapiens, UniProt Q16620); test: Binding affinity to human partial length TRKB (Q547 to G838 residues) expressed in HEK293 cells measured after 1 hr by Kinomescan method; format: cell-based
BDNF/NT-3 growth factors receptor, sequence (Q16620 whole entry, the tested form may be a part): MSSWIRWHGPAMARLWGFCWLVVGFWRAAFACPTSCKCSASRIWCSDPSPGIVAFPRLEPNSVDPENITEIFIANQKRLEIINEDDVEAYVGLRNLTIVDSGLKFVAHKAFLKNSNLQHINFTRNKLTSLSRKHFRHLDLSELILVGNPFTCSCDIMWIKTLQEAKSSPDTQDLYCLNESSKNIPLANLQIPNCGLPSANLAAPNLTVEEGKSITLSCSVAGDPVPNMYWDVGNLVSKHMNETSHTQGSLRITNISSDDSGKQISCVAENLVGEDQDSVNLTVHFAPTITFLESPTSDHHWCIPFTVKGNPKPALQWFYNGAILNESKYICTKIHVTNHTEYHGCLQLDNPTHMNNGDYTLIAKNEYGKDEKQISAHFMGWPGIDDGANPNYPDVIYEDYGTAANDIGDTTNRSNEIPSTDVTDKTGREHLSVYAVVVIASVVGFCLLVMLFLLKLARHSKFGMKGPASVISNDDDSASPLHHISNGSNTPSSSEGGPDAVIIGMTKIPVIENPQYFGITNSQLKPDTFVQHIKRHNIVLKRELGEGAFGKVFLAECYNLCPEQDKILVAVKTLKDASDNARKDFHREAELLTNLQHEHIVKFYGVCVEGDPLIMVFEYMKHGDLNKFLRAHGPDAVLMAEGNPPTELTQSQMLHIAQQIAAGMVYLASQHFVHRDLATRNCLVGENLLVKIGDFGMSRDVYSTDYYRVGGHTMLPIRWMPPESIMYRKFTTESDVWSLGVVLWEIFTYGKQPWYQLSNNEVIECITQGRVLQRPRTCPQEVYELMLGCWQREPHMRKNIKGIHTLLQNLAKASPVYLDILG

[6] = target: T1, Mitogen-activated protein kinase 9; test: Binding affinity to human full-length JNK2 (M1 to Q382 residues) expressed in HEK293 cells measured after 1 hr by Kinomescan method; format: cell-based; procedure, shortened: as §2
Target sequence in this assay (P45984 whole entry, the tested form may be a part): as the sequence (P45984 whole entry, looked up, the tested form may be a part) above

[7] = system: Transcription factor AP-1 (Homo sapiens); test: Inhibition of LPS-induced c-Jun phosphorylation at ser73 residues in human MONO-MAC-6 cells at 6.25 to 50 uM preincubated for 30 mins followed by LPS-stimulation and measured after 30 mins by Western blot analysis
[8] = target: T5, c-Jun N-terminal kinase, JNK (Homo sapiens, UniProt P45983+P53779+P45984); test: Inhibition of JNK in human THP1-Blue cells assessed as reduction in LPS-induced NFkappaB/AP1 activation preincubated for 30 mins followed by LPS-stimulation and measured after 24 hrs by quanti-blue staining based alkaline phosphatase reporter gene assay; format: cell-based
[9] = Cytotoxicity against human THP1-Blue cells assessed as effect on cell viability up to 50 uM after 24 hrs by CellTiter-Glo luminescent cell viability assay; format: cell-based
Procedure, shortened: (§3)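 Viability of MonoMac-6 and THP-1Blue cells was tested with compound up to 50 µM for 24 h at 37 °C, 5% CO2. After 30 min equilibration to room temperature, CellTiter-Glo reagent was added and luminescence read. IC50 was derived from percent inhibition vs log concentration, at least five points.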

[10] = target: T4, Mitogen-activated protein kinase 10; test: Binding affinity to human partial length JNK3 (V28 to Q422 residues) expressed in HEK293 cells measured after 1 hr by Kinomescan method; format: cell-based; procedure, shortened: as §2
[11] = target: T5, c-Jun N-terminal kinase, JNK; test: Inhibition of JNK in human MONO-MAC-6 cells assessed as reduction in LPS-induced IL6 production preincubated for 30 mins followed by LPS-stimulation and measured after 24 hrs by ELISA; format: cell-based
Procedure, shortened: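 MonoMac-6 cells, 2 × 10^5/well in medium with 3% endotoxin-free FBS, were pretreated 30 min with compound or DMSO, then stimulated with 250 ng/ml LPS for 24 h. IL-6 in the supernatant was measured by human IL-6 ELISA. IC50 came from percent inhibition vs log concentration (at least five points); triplicate samples, representative of three experiments.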

[12] = system: MONO-MAC-6; test: Cytotoxicity against human MONO-MAC-6 cells assessed as effect on cell viability up to 50 uM after 24 hrs by CellTiter-Glo luminescent cell viability assay; format: cell-based; conditions: mono-mac-6, 24 h; procedure, shortened: as §3
[13] = Lipophilicity, log P of the compound; format: physicochemical; conditions: octanol/water
[14] = target: T4, Mitogen-activated protein kinase 10; test: Inhibition of ligand binding to human partial length JNK3 (V28 to Q422 residues) expressed in HEK293 cells at 10 uM measured after 1 hr by Kinomescan method relative to control; format: cell-based
Procedure, shortened: (§4)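 Binding ran 1 h at room temperature. Kinase not bound to compound was captured by an immobilized affinity ligand and measured by qPCR, in duplicate.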

[15] = target: T2, Mitogen-activated protein kinase 8; test: Inhibition of ligand binding to human full-length JNK1 (M1 to Q384 residues) expressed in HEK293 cells at 10 uM measured after 1 hr by Kinomescan method relative to control; format: cell-based; procedure, shortened: as §4
[16] = target: T1, Mitogen-activated protein kinase 9; test: Inhibition of ligand binding to human full-length JNK2 (M1 to Q382 residues) expressed in HEK293 cells at 10 uM measured after 1 hr by Kinomescan method relative to control; format: cell-based; procedure, shortened: as §4
Target sequence in this assay (P45984 whole entry, looked up, the tested form may be a part): as above

[17] = target: T3, High affinity nerve growth factor receptor; test: Inhibition of ligand binding to human partial length TRKA (G475 to G790 residues) expressed in HEK293 cells at 10 uM measured after 1 hr by Kinomescan method relative to control; format: cell-based; procedure, shortened: as §4
Target sequence in this assay (P04629 33-796 limits assumed): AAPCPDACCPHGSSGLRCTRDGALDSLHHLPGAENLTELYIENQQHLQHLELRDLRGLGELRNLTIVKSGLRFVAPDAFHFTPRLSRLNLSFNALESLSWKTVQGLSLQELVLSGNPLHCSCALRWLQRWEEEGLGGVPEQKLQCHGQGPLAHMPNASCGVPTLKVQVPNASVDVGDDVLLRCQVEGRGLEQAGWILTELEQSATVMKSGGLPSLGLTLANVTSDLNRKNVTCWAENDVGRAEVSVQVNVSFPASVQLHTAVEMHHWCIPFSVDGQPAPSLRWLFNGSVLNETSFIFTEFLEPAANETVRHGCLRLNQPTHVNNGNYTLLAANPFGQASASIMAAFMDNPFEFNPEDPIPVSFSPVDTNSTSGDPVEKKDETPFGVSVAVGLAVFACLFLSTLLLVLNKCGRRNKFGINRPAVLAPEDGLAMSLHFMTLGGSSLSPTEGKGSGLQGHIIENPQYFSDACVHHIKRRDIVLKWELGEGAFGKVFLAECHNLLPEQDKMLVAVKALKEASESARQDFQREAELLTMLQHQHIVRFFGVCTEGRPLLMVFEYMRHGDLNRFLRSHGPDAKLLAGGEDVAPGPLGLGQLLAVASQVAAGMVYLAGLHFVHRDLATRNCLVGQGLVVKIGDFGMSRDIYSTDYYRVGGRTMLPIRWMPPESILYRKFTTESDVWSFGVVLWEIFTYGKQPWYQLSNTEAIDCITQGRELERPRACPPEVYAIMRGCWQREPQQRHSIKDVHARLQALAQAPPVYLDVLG

[18] = target: Casein kinase I isoform delta (Homo sapiens) (UniProt P48730); test: Inhibition of ligand binding to human full-length CK1delta (M1 to K409 residues) expressed in bacterial expression system at 10 uM measured after 1 hr by Kinomescan method relative to control; procedure, shortened: as §4
Casein kinase I isoform delta (Homo sapiens), sequence (P48730 whole entry, looked up, the tested form may be a part, canonical isoform): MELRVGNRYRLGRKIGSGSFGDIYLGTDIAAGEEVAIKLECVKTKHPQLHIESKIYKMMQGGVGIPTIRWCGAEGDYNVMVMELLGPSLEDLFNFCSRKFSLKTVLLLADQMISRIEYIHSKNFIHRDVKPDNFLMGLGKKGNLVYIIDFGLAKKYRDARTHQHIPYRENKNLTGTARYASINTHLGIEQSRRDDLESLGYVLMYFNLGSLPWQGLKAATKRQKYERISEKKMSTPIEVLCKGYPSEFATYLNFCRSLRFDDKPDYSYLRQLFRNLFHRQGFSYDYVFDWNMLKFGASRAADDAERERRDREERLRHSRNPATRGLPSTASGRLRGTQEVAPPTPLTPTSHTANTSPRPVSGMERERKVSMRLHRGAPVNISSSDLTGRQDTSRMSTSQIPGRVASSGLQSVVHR

Row | SMILES | Activity [1] | Kd [2] [µM] | Kd [3] [µM] | Activity [4] | Kd [5] [µM] | Kd [6] [µM] | inhibition [7] | IC50 [8] [µM] | inhibition [8] | Activity [9] | Kd [10] [µM] | IC50 [11] [µM] | inhibition [11] | Activity [12] | logP [13] | inhibition [14] [%] | inhibition [15] [%] | inhibition [16] [%] | inhibition [17] [%] | inhibition [18] [%]
1 | O=C1c2ccccc2-n2c1nc1ccccc1c2=O [TRYPTANTHRIN] | inactive | 23 | 9.2 | inactive | 7.2 | – | – | – | – | – | – | – | – | – | – | – | – | – | – | –
2 | CCOC(=O)CO/N=C1\c2ccccc2-c2nc3ccccc3nc21 | – | 0.022 | – | – | – | 0.735 | Active | 2.5 | Dose-dependent effect | Non-Toxic | 0.076 | 3.3 | Dose-dependent effect | Non-Toxic | – | – | – | – | – | –
3 | O=c1c2ccccc2nc2n1-c1ccccc1/C2=N\O | – | – | 1.1 | – | – | – | – | – | Dose-dependent effect | – | – | – | Dose-dependent effect | – | 2.92 | > 90 | > 90 | > 90 | > 90 | > 90

— ChEMBL document CHEMBL4325855 (Eur J Med Chem, 2019)
